Shown are actives, neighbours in structure and some others; about 5.5% of the full set was active somewhere.
HSV augment = enhancers of HSV replication in host cells, fold increase, host cell viability. HSV replication augmentation in cells. maximum fold increase. 220,000 tested, 0.005% active. AID 1956, 2009; in the data active means maximum fold increase above about 1.5; tested in PC3 cells
STAT1 blocker = STAT1 signaling inhibitors, primary screen, cell-based, HTS, luciferase reporter | NIH 3T3 STAT1-luciferase reporter, IFN-gamma, luminescence | inhibition, % at 5.5 µM | 200,000 tested, 0.35% active;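 active means inhibition above a set limit, the mean inhibition across all tested compounds plus 3 SD, cut at about 34% in these data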
STAT3 act = IL-6 driven STAT3 reporter potentiators, primary screen, U3A cells, luciferase, luminescence, MLSCN library | IL-6 STAT3-luciferase reporter; 100% = signal with IL-6 EC80 alone | activation (% of control), % at 5.6 µM | 190,000 tested, 0.91% active;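 active means activation above the screen-wide mean of compound activation plus 3 SD, cut at about 130% in these data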
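Material: STAT1-lacking human U3A cells, STAT3 luciferase reporter | Benchmarks: IL-6-only wells as 100% reference | Probe or stimulus: IL-6 (33 ng/mL) | Timing: Compound 1 h, then IL-6 6 h at 37 °C | Detection: Luminescence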
Cl transport mod = KCC2 cotransporter modulators, thallium flux, primary screen, cell-based, HEK293 KCC2, FluoZin-2 fluorescence, MLSMR; KCC2 cells, thallium flux FluoZin-2 fluorescence; Solute carrier family 12 member 5 (Homo sapiens), Q9H2X9; B-score of Tl+ flux slope (higher = more flux/activation; lower = inhibition) at 10 µM; 190,000 tested, 2.2% active; AID 1456, 2008;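 active means thallium flux slope and its plate-corrected score both differing from the plate sample mean at a set confidence after two filtering rounds, in either direction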;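 further: slope of fluorescence scaled to starting intensity during 10 to 20 s after thallium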
STAT3 blocker = IL-6 driven STAT3 reporter inhibitors, primary screen, U3A cells, luciferase, luminescence, MLSCN library; 190,000 tested, 0.89% active; inhibition, % at 5.5 µM; IL-6 STAT3-luciferase reporter; host cell line lacks STAT1;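 active means inhibition above the mean inhibition across all screened compounds plus 3 SD, cut at about 44% in these data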
STAT1 activator = STAT1 signaling activators, primary screen, cell-based, HTS, luciferase reporter; activation (% of control), % at 5.5 µM; NIH 3T3 STAT1-luciferase reporter, IFN-gamma, luminescence; 100% = IFN-gamma alone, no compound; 200,000 tested, 2.6% active;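 active means activation above the screen-wide mean activation plus 3 SD, cut at about 130% in these data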
Hits are given with their value; i = inactive; ? = inconclusive; nt = no result shown.

SMILES	HSV augment	STAT1 blocker	STAT3 act	Cl transport mod	STAT3 blocker	STAT1 activator
Cc1nc(N)c(CC(Br)CBr)c(Cl)n1 (stereo unspecified)	i	nt	nt	i	nt	nt
CC(C)=CC(=O)Nc1ccc(Cl)cc1	i	i	i	i	i	131.5
O=C1c2ccccc2NC(c2ccc3c(c2)OCCO3)N1c1ccc2c(c1)OCCO2 (stereo unspecified)	i	i	i	i	i	i
O=C(Oc1ccccc1)n1c(=S)oc2ccccc21	i	i	i	i	i	i
O=C(/C=C/c1cnc2ccccc2n1)NC12CC3CC(CC(C3)C1)C2	i	i	i	i	i	150.1
CS(=O)(=O)N(CC(=O)N1CCCC1)Cc1ccc(Cl)cc1	i	i	i	i	i	i
Cn1c(C(=O)NC2CCCCC2)cc2sccc21	i	i	i	i	i	137.0
C/C(=N\NC(=S)Nc1cc(S(=O)(=O)N2CCOCC2)ccc1Cl)c1ccc(N2CCOCC2)cc1	i	nt	nt	i	nt	nt
Cc1cc(C)n(-c2nc3c(c(=O)n(C)c(=O)n3C)n2CC(O)COc2ccccc2C)n1 (stereo unspecified)	nt	i	i	i	i	i
CCCCOC(=O)Nc1ccc(N2CCCCC2)cc1	i	i	i	i	i	140.0
CCSc1nc2ccccc2c(=O)n1CCc1ccc(OC)c(OC)c1	i	nt	nt	nt	nt	nt
O=C(Nc1nc2ccc(Cl)cc2s1)c1ccc(Br)o1	i	i	i	i	i	148.1
O=C(CSc1ncn(-c2ccccc2)n1)Nc1ccc(Br)cn1	i	i	i	i	i	i
O=C(NC(=S)NCCOCc1ccc(Cl)cc1)c1cccnc1	nt	i	i	i	i	i
CC(C)(C)C1CCC(=NNC(=O)C(=O)NC2CCCCC2)CC1 (stereo unspecified)	i	i	i	i	i	i
O=C(CC(Nc1ccc(F)cc1)C(=O)O)c1ccccc1 (stereo unspecified)	i	i	i	i	53.9	148.2
Cc1ccc2nc3sc(C(=O)N4CCOCC4)c(N)c3cc2c1	i	50.4	i	i	89.9	i
Cc1c(C(=O)/C=C/c2cccs2)oc2ccc(F)cc12	i	i	151	nt	i	i
S=C(c1ccc(-c2cccc(Cl)c2)o1)N1CCCCC1	i	i	i	i	i	147.3
Cc1ccc(OCC(=O)N2N=C(c3ccncc3)CC2(O)C(F)(F)F)cc1C (stereo unspecified)	i	nt	nt	i	nt	nt
Cc1ccccc1-c1noc(-c2ccccc2C(=O)O)n1	i	nt	nt	i	nt	nt
COc1ccccc1CNC(=O)/C=C/c1ccc(S(=O)(=O)NCc2ccco2)cc1	i	i	i	i	i	i
CN(C)/C=C1\C(=O)N(c2ccc(Cl)cc2)CS1(=O)=O	i	i	i	i	i	i
COc1ccc(C(=O)c2sc3nc(C)cc(-c4cccs4)c3c2N)cc1OC	?	i	i	i	i	i
Cc1cc(C)c(S(=O)(=O)/N=C2/C=C(Sc3ncn[nH]3)C(=O)c3ccccc32)cc1C	i	i	143.0	i	i	i
SMILES	HSV augment	STAT1 blocker	STAT3 act	Cl transport mod	STAT3 blocker	STAT1 activator
CCOC(=O)c1sc(NC(=O)c2ccccc2)cc1C	i	i	i	i	i	145.2
Cc1ncc([N+](=O)[O-])n1CCOC(=O)c1ccc(Cl)cc1Cl	i	i	i	i	i	i
Cc1ccccc1CSCC(=O)c1c(N)n(CC(C)C)c(=O)n(C)c1=O	i	i	i	i	i	i
C(=N\Nc1nc2ccccc2[nH]1)/c1cccs1	i	i	i	i	i	148
O=c1cc(-c2ccccc2)nc2nc(-c3ccccc3)[nH]n12	i	i	158.5	i	i	155.5
Cc1ccc(NC(=O)c2cncc(Br)c2)c(O)c1	i	i	i	i	i	i
COc1ccc(NC(=O)/C=C/c2ccccc2)cn1	i	i	i	i	i	141.4
O=C(Nc1ccccc1)ON=C1CCCC1	i	i	i	i	i	i
COc1ccccc1N1C(=O)CC(Sc2ccccc2N)C1=O (stereo unspecified)	i	nt	nt	i	nt	nt
COc1ccc(C(=O)Nc2ccc(Cl)cn2)cc1Cl	i	i	i	i	i	139.5
Cc1ccc2cc(C#N)c(NCc3ccccc3)nc2c1	i	i	i	i	i	i
COc1ccc(-c2cc3nc4n(c(=O)c3s2)CCC4)cc1	i	65.1	i	nt	92.5	i
CCc1ccc(NC(=S)NCC2CCCN2CC)cc1 (stereo unspecified)	i	i	i	i	i	i
COc1ccc(/C=N/N2C(=O)c3ccccc3C2=O)cc1	i	i	i	i	i	i
CCOc1ccc(-c2nnc(-c3ccncc3)o2)cc1	i	i	i	nt	i	133
O=C(NNC(=S)Nc1ccccc1)c1ccncc1	nt	i	i	i	i	i
CCC(=O)OCCNc1cc(Sc2nc3ccccc3s2)c2nonc2c1[N+](=O)[O-]	i	i	i	i	i	i
Cc1ccccc1-c1nc(-c2ccccn2)no1	i	76.8	i	i	98.8	i
CSc1nnc(-c2cc3c(s2)-c2ccccc2CC3)o1	i	i	163.8	i	i	136.5
Cc1ccc(OCCn2c(=O)n(C)c3ccccc32)cc1	i	i	i	i	i	150.5
COc1cccc(/C=C/C(=O)Nc2ccc(OC)nc2)c1	i	i	i	i	i	i
CCc1ccc(Nc2nc3ccccc3c(=O)s2)cc1	i	i	i	7.54	i	i
COc1ccc(C)cc1NC(=O)C(Sc1nnnn1C)c1ccccc1 (stereo unspecified)	i	i	i	i	i	i
COc1cccc(-c2ccc(SCC(=O)N3CCc4ccccc43)nn2)c1	i	i	i	i	i	i
CS(=O)(=O)N1CCN(c2ccc([N+](=O)[O-])c(NCc3cccnc3)c2)CC1	i	i	i	i	i	i
SMILES	HSV augment	STAT1 blocker	STAT3 act	Cl transport mod	STAT3 blocker	STAT1 activator
S=c1[nH]nc(-c2ccccn2)n1/N=C/c1ccco1	i	nt	nt	i	nt	nt
CCCCOc1ccc(-c2nnc(-c3ccncc3)o2)cc1	i	i	i	i	i	i
Cc1noc(C(=O)NCc2cccnc2)c1Cl	i	i	i	i	i	i
O=C(O)CC/C(=N\NC(=O)c1ccccc1Br)c1ccccc1	i	i	i	i	i	i
COc1ccc2oc(C(=O)NCCC(C)C)c(C)c2c1	i	i	i	i	i	134.6
Cc1ccc(S(=O)(=O)N(CC(=O)O)Cc2ccccc2)cc1	i	i	i	i	i	i
NS(=O)(=O)c1ccc(CCNC(=S)NC2CCCCC2)cc1	i	nt	nt	i	nt	nt
COC(=O)c1ccc(CC(=O)c2nc3ccccc3s2)cc1	i	i	i	i	i	i
CCCCn1c(-c2csc3c2CCCC3)n[nH]c1=S	i	i	i	2.98	i	i
COc1ccc(-c2cn3cc(C)ccc3n2)cc1OC	i	i	i	nt	i	133.5
